Measurements reported in ChEMBL document CHEMBL1145389, “Total synthesis and biological evaluation of C16 analogs of (-)-dictyostatin” (2007).

What was measured:
1A9/ptx-22 = experiment: Growth inhibition of beta tubulin A364T mutant expressing human 1A9/Ptx22 cells after 72 hrs; format: functional; conditions: 1A9/ptx-22, 72 h
Summary of the method: (§1)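 GI50 determined after 72 h continuous exposure to test agent in ovarian carcinoma 1A9 cells and in paclitaxel-resistant 1A9 clones carrying mutant β-tubulin (Ptx10, βPhe270→Val; Ptx22, βAla364→Thr).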

Bos taurus [1] = species: Bos taurus; experiment: Induction of bovine brain tubulin polymerization at 10 uM relative to paclitaxel
1A9 = experiment: Growth inhibition of human 1A9 cells after 72 hrs; format: functional; conditions: 1A9, 72 h; summary of the method: as §1
HeLa = experiment: Increase in cellular tubulin polymer mass in HeLa cells assessed as minimum detectable effective concentration after 21 hrs; format: functional, Homo sapiens
Summary of the method: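 HeLa cells exposed continuously for 21 h; lowest concentration producing a detectable rise in cellular tubulin polymer mass recorded as MDEC.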

1A9/ptx-10 = experiment: Growth inhibition of beta tubulin Phe270Val mutant expressing human 1A9/Ptx10 cells after 72 hrs; format: functional; conditions: 1A9/ptx-10, 72 h; summary of the method: as §1
Bos taurus [2] = species: Bos taurus; experiment: Displacement of [3H]paclitaxel from bovine brain tubulin at 4 uM
Summary of the method: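 Competition at 37 °C: 4 µM test agent against 2 µM [³H]paclitaxel for binding to microtubules assembled from 2 µM bovine brain tubulin with 20 µM dideoxyGTP; reported as percent competition.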

| Compound | % tubulin polymerization (Bos taurus [1]) | Activity (Bos taurus [2]) | GI50 (1A9/ptx-22) | GI50 (1A9) | Activity (HeLa) | GI50 (1A9/ptx-10) |
| --- | --- | --- | --- | --- | --- | --- |
| CC(=O)O[C@H]1C(=O)[C@@]2(C)[C@H]([C@H](OC(=O)c3ccccc3)[C@]3(O)C[C@H](OC(=O)[C@H](O)[C@@H](NC(=O)c4ccccc4)c4ccccc4)C(C)=C1C3(C)C)[C@]1(OC(C)=O)CO[C@@H]1C[C@@H]2O [PACLITAXEL] | 100% |  | 0.051 µM | 0.00071 µM | 5.2 nM | 0.064 µM |
| C=C/C=C\[C@H](C)[C@@H]1OC(=O)/C=C\C=C\[C@@H](C)[C@@H](O)C[C@H](O)/C=C\[C@H](C)[C@H](O)[C@@H](C)C[C@@H](C)CC[C@@H](O)[C@@H]1C [DICTYOSTATIN] |  | 75% | 0.0013 µM | 0.00069 µM | 5.4 nM | 0.0032 µM |
| C=C/C=C\[C@H](C)[C@@H]1OC(=O)/C=C\C=C\[C@@H](C)[C@@H](O)C[C@H](O)/C=C\[C@H](C)[C@H](O)[C@@H](C)CCCC[C@@H](O)[C@@H]1C | 91% | 48% | 0.0056 µM | 0.00041 µM | 25 nM | 0.47 µM |
| C=C/C=C\[C@H](C)[C@H](OC(N)=O)[C@@H](C)[C@H](O)[C@@H](C)C/C(C)=C\[C@H](C)[C@@H](O)[C@@H](C)/C=C\[C@@H](O)C[C@@H]1OC(=O)[C@H](C)[C@@H](O)[C@H]1C [DISERMOLIDE] | 148% | 76% | 0.007 µM | 0.0017 µM | 65 nM | 0.0062 µM |
| C=C/C=C\[C@H](C)[C@@H]1OC(=O)/C=C\C=C\[C@@H](C)[C@@H](O)C[C@H](O)/C=C\[C@H](C)[C@H](O)[C@@H](C)C[C@H](C)CC[C@@H](O)[C@@H]1C | 9% | 11% | 0.543 µM | 0.061 µM | 1280 nM | 0.862 µM |

The next lines start with results.

| % tubulin polymerization (Bos taurus [1]) | Activity (Bos taurus [2]) | Compound | GI50 (1A9/ptx-22) | GI50 (1A9) | Activity (HeLa) | GI50 (1A9/ptx-10) |
| --- | --- | --- | --- | --- | --- | --- |
| 6% | 7% | C=C/C=C\[C@H](C)[C@H](O)[C@H](C)[C@@H]1CC/C=C\[C@H](C)[C@@H](O)[C@@H](C)/C=C\[C@H](O)C[C@H](O)[C@H](C)/C=C\C=C\C(=O)O1 | > 50 µM | > 50 µM | > 5000 nM | 32.7 µM |
| 107% | 38% | C=C/C=C\[C@H](C)[C@@H]1OC(=O)/C=C\C=C\[C@@H](C)[C@@H](O)C[C@H](O)/C=C\[C@H](C)[C@H](O)[C@@H](C)/C=C\CC[C@@H](O)[C@@H]1C | 0.062 µM | 0.0083 µM | 11 nM | 0.942 µM |
| 3% | 4% | C=C/C=C\[C@H](C)[C@H](O)[C@@H](C)[C@H]1CC[C@@H](C)C[C@H](C)[C@@H](O)[C@@H](C)/C=C\[C@@H](O)C[C@H](O)[C@H](C)/C=C/C=C\C(=O)O1 | 53.8 µM | 7.8 µM | > 5000 nM | 44.2 µM |
| 1% | 11% | C=C/C=C\[C@H](C)[C@@H]1OC(=O)/C=C\C=C\[C@@H](C)[C@@H](O)C[C@@H](O)/C=C\[C@H](C)[C@H](O)[C@@H](C)/C=C\CC[C@@H](O)[C@@H]1C | 4.6 µM | 4.26 µM | > 5000 nM | 19.3 µM |
|  | 75% | C=C/C=C\[C@H](C)[C@H](OC(N)=O)[C@@H](C)[C@H](O)[C@@H](C)C/C=C\[C@H](C)[C@@H](O)[C@@H](C)/C=C\[C@@H](O)C[C@@H]1OC(=O)[C@H](C)[C@@H](O)[C@H]1C | 0.03 µM | 0.0037 µM | 29 nM | 0.033 µM |
| 10% | 5% | C=C/C=C\[C@H](C)[C@@H]1OC(=O)/C=C/C=C/[C@@H](C)[C@@H](O)C[C@H](O)/C=C\[C@H](C)[C@H](O)[C@@H](C)/C=C\CC[C@@H](O)[C@@H]1C | 0.847 µM | 0.21 µM | 647 nM | 23.7 µM |
